ChEMBL document CHEMBL2086249, “Use of small-molecule crystal structures to address solubility in a novel series of G protein coupled receptor 119 agonists: optimization of a lead and in vivo evaluation” (J Med Chem, 2012)

Tests used:
physchem = conditions: pH 7.4
[1] = Drug excretion in bile-duct cannulated Han Wistar rat urine; type: ADME; conditions: in vivo
[2] = Oral bioavailability in Beagle dog at 13 mg/kg; type: ADME, organism-based, Canis lupus familiaris; conditions: in vivo
Summary of the method: (§1)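 Single-dose PK in C57BL6 mice, Han Wistar rats and beagle dogs. Intravenous 2 mg/kg in 5% DMSO/95% (hydroxypropyl)-β-cyclodextrin. Oral dosing as a suspension in aqueous 0.1% (w/v) pluronic F127, at 5 mg/kg for mouse and rat and 13 mg/kg for dog. Dose volume 5 mL/kg for rodents and 2 mL/kg for dog.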

[3] = Plasma clearance in C57BL6 mouse at 2 mg/kg, iv and 5 mg/kg, po; type: ADME, organism-based
Summary of the method: (§2)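 IV dose 2 mg/kg in 5% DMSO/95% (hydroxypropyl)-β-cyclodextrin; oral dose given as suspension in aqueous 0.1% pluronic F127, 5 mg/kg for mouse and rat, 13 mg/kg for dog. Dose volumes 5 mL/kg (mouse, rat) and 2 mL/kg (dog). Animals were C57BL6 mice, Han Wistar rats and beagle dogs.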

[4] = Plasma clearance in Han Wistar rat at 2 mg/kg, iv and 5 mg/kg, po; type: ADME, organism-based
Summary of the method: as §2

[5] = Cmax in Beagle dog at 10 mg/kg; type: ADME, organism-based, Canis lupus familiaris; parameters: dose 10 mg/kg; conditions: in vivo
[6] = AUC (0 to 24 hrs) in Han Wistar rat at 100 mg/kg; type: ADME, organism-based; parameters: time < 24 hr, dose 100 mg/kg; conditions: plasma
[7] = Oral bioavailability in C57BL6 mouse at 5 mg/kg; type: ADME, organism-based; conditions: in vivo
Summary of the method: as §2

[8] = Half life in Beagle dog at 13 mg/kg, po; type: ADME, organism-based, Canis lupus familiaris; parameters: dose 13 mg/kg, route oral; conditions: in vivo
Summary of the method: as §1

[9] = Cmax in Han Wistar rat at 5 mg/kg; type: ADME, organism-based; parameters: dose 5 mg/kg; conditions: in vivo
[10] = Oral bioavailability in Han Wistar rat at 5 mg/kg; type: ADME, organism-based; conditions: in vivo
Summary of the method: as §2

[11] = Volume of distribution at steady state in C57BL6 mouse at 2 mg/kg, iv and 5 mg/kg, po; type: ADME, organism-based; conditions: in vivo, read-out: Vdss
Summary of the method: as §2

[12] = AUC (0 to 12 hrs) in C57BL6 mouse at 100 mg/kg; type: ADME, organism-based; parameters: time < 12 hr, dose 100 mg/kg; conditions: plasma
[13] = Volume of distribution at steady state in Han Wistar rat at 2 mg/kg, iv and 5 mg/kg, po; type: ADME, organism-based; conditions: in vivo, read-out: Vdss
Summary of the method: as §2

[14] = AUC (0 to 24 hrs) in Beagle dog at 50 mg/kg; type: ADME, organism-based, Canis lupus familiaris; parameters: time < 24 hr, dose 50 mg/kg; conditions: plasma
[15] = Hydrolytic stability of the compound at pH 1 to 10; type: physicochemical; conditions: buffer
[16] = Apparent permeability across apical to basolateral side of human Caco2 cells at 10 uM; type: ADME, cell-based; conditions: Caco-2
[17] = AUC (0 to 12 hrs) in C57BL6 mouse at 5 mg/kg; type: ADME, organism-based; parameters: time < 12 hr, dose 5 mg/kg; conditions: plasma
[18] = Cmax in Beagle dog at 5 mg/kg; type: ADME, organism-based, Canis lupus familiaris; parameters: dose 5 mg/kg; conditions: in vivo
[19] = Cmax in Beagle dog at 1 mg/kg; type: ADME, organism-based, Canis lupus familiaris; parameters: dose 1 mg/kg; conditions: in vivo
[20] = Half life in C57BL6 mouse at 2 mg/kg, iv; type: ADME, organism-based; parameters: dose 2 mg/kg, route intravenous; conditions: in vivo
Summary of the method: as §1

[21] = Half life in Beagle dog at 2 mg/kg, iv; type: ADME, organism-based, Canis lupus familiaris; parameters: dose 2 mg/kg, route intravenous; conditions: in vivo
Summary of the method: as §1

[22] = AUC (0 to 24 hrs) in Beagle dog at 5 mg/kg; type: ADME, organism-based, Canis lupus familiaris; parameters: time < 24 hr, dose 5 mg/kg; conditions: plasma
[23] = Intrinsic clearance in dog hepatocytes assessed per million cells; type: ADME, cell-based, Canis lupus familiaris, Hepatocyte; conditions: read-out: CLH
[24] = Volume of distribution at steady state in Beagle dog at 2 mg/kg, iv and 13 mg/kg, po; type: ADME, organism-based, Canis lupus familiaris; conditions: in vivo, read-out: Vdss
Summary of the method: as §2

[25] = Intrinsic clearance in mouse hepatocytes assessed per million cells; type: ADME, cell-based, Hepatocyte; conditions: read-out: CLH
[26] = Cmax in C57BL6 mouse at 5 mg/kg; type: ADME, organism-based; parameters: dose 5 mg/kg; conditions: in vivo
[27] = Cmax in Beagle dog at 50 mg/kg; type: ADME, organism-based, Canis lupus familiaris; parameters: dose 50 mg/kg; conditions: in vivo
[28] = Cmax in C57BL6 mouse at 100 mg/kg; type: ADME, organism-based; parameters: dose 100 mg/kg; conditions: in vivo
[29] = AUC (0 to 6 hrs) in C57BL6 mouse at 30 mg/kg; type: ADME, organism-based; parameters: time < 6 hr, dose 30 mg/kg; conditions: plasma
[30] = Intrinsic clearance in rat hepatocytes assessed per million cells; type: ADME, cell-based, Hepatocyte; conditions: read-out: CLH
[31] = Half life in C57BL6 mouse at 5 mg/kg, po; type: ADME, organism-based; parameters: dose 5 mg/kg, route oral; conditions: in vivo
Summary of the method: as §1

[32] = Cmax in C57BL6 mouse at 30 mg/kg; type: ADME, organism-based; parameters: dose 30 mg/kg; conditions: in vivo
[33] = Half life in Han Wistar rat at 5 mg/kg, po; type: ADME, organism-based; parameters: dose 5 mg/kg, route oral; conditions: in vivo
Summary of the method: as §1

[34] = AUC (0 to 24 hrs) in Beagle dog at 10 mg/kg; type: ADME, organism-based, Canis lupus familiaris; parameters: time < 24 hr, dose 10 mg/kg; conditions: plasma
[35] = Half life in Han Wistar rat at 2 mg/kg, iv; type: ADME, organism-based; parameters: dose 2 mg/kg, route intravenous; conditions: in vivo
Summary of the method: as §1

[36] = Cmax in Han Wistar rat at 100 mg/kg; type: ADME, organism-based; parameters: dose 100 mg/kg; conditions: in vivo
[37] = AUC (0 to 24 hrs) in Beagle dog at 1 mg/kg; type: ADME, organism-based, Canis lupus familiaris; parameters: time < 24 hr, dose 1 mg/kg; conditions: plasma
[38] = Plasma clearance in Beagle dog at 2 mg/kg, iv and […] mg/kg, po; type: ADME, organism-based, Canis lupus familiaris
[39] = AUC (0 to 24 hrs) in Han Wistar rat at 5 mg/kg; type: ADME, organism-based; parameters: time < 24 hr, dose 5 mg/kg; conditions: plasma
[40] = Drug excretion in bile-duct cannulated Han Wistar rat bile; type: ADME; conditions: in vivo
[41] = Intrinsic clearance in human liver microsomes; type: ADME, Microsome; conditions: read-out: CLH

C[C@@H]1CN(C(=O)OC(C)(C)C)CCN1c1ncc(OCc2ccc(S(C)(=O)=O)cc2C#N)cn1
logD (physchem; octanol/phosphate buffer): 3.3

C[C@@H]1CN(c2ncc(F)cn2)CCN1c1ncc(OCc2ccncc2C#N)cn1
logD (physchem; octanol/phosphate buffer): 3.4

CC(C)c1nc(N2CCN(c3ncc(OCc4ccncc4C#N)cn3)[C@H](C)C2)no1
Drug excretion [1]: Active | bioavailability [2]: 24% | clearance [3]: 49 mL/min/kg | clearance [4]: 28 mL/min/kg | Cmax [5]: 1300 nM | AUC(0-t) at 24 h [6]: 97 µM·h | bioavailability [7]: 22% | half-life [8]: 300 min | Cmax [9]: 700 nM | bioavailability [10]: 29% | Vd [11]: 2.4 L/kg | AUC(0-t) at 12 h [12]: 42 µM·h | Vd [13]: 5.1 L/kg | AUC(0-t) at 24 h [14]: 119 µM·h | Stability [15]: Stable | Papp A→B at 10 µM [16]: 85 ×10⁻⁶ cm/s | AUC(0-t) at 12 h [17]: 0.7 µM·h | Cmax [18]: 2500 nM | Cmax [19]: 600 nM | half-life [20]: 60 min | half-life [21]: 660 min | AUC(0-t) at 24 h [22]: 14 µM·h | hepatocyte CLint [23]: 5.6 µL/min/1e6 cells | Vd [24]: 4.1 L/kg | hepatocyte CLint [25]: 67 µL/min/1e6 cells | Cmax [26]: 400 nM | Cmax [27]: 10 µM | Cmax [28]: 14 µM | AUC(0-t) at 6 h [29]: 6.4 µM·h | hepatocyte CLint [30]: 29 µL/min/1e6 cells | half-life [31]: 60 min | Cmax [32]: 3.5 µM | half-life [33]: 360 min | AUC(0-t) at 24 h [34]: 11 µM·h | half-life [35]: 180 min | Cmax [36]: 6.3 µM | AUC(0-t) at 24 h [37]: 4 µM·h | clearance [38]: 3.6 mL/min/kg | AUC(0-t) at 24 h [39]: 2.7 µM·h | logD (physchem; octanol/phosphate buffer): 3.3 | Drug excretion [40]: Active

C[C@@H]1CN(C(=O)OC(C)(C)C)CCN1c1ncc(OCc2ccc(S(C)(=O)=O)cc2F)cn1
logD (physchem; octanol/phosphate buffer): 3.7

C[C@@H]1CN(c2noc(C(F)(F)F)n2)CCN1c1ncc(OCc2ccncc2C#N)cn1
logD (physchem; octanol/phosphate buffer): 4

CC(C)(C)OC(=O)N1CCN(c2ncc(-c3ccc(OCC#N)cc3)cn2)CC1
microsomal CLint [41]: 259 µL/min/mg | logD (physchem; octanol/phosphate buffer): 4.2

CC(C)(C)OC(=O)N1C[C@@H]2CC[C@H]1CN2c1ncc(OCc2ccc(S(C)(=O)=O)cc2)cn1
logD (physchem; octanol/phosphate buffer): 3.4

C[C@@H]1CN(C(=O)OC(C)(C)C)CCN1c1ncc(OCc2ccc(S(C)(=O)=O)cc2)cn1
logD (physchem; octanol/phosphate buffer): 3.5

C[C@@H]1CN(C(=O)OC(C)(C)C)CCN1c1ncc(OCc2ccc(S(C)(=O)=O)cn2)cn1
logD (physchem; octanol/water): 3

Cc1cnccc1COc1cnc(N2CCN(C(=O)OC(C)(C)C)C[C@H]2C)nc1
logD (physchem; octanol/phosphate buffer): 3.8

CC(C)(C)OC(=O)N1CCN(c2ncc(OCc3ccc(S(C)(=O)=O)cc3)nn2)CC1
logD (physchem; octanol/phosphate buffer): 2.9

C[C@@H]1CN(c2ncc(OCc3ccc(S(C)(=O)=O)cc3)cn2)[C@@H](C)CN1C(=O)OC(C)(C)C
logD (physchem; octanol/phosphate buffer): > 3.7

C[C@@H]1CN(C(=O)OCC(F)(F)F)CCN1c1ncc(OCc2ccncc2C#N)cn1
logD (physchem; octanol/phosphate buffer): 3

C[C@@H]1CN(C(=O)OC(C)(C)C)C[C@H](C)N1c1ncc(OCc2ccc(S(C)(=O)=O)cc2)cn1
logD (physchem; octanol/phosphate buffer): > 3.6

C[C@@H]1CN(C(=O)OC(C)(C)C)CCN1c1ncc(OCc2ccc(S(=O)(=O)N(C)C)cc2)cn1
logD (physchem; octanol/phosphate buffer): > 4.3

C[C@@H]1CN(c2noc(C(F)F)n2)CCN1c1ncc(OCc2ccncc2C#N)cn1
logD (physchem; octanol/water): 2.9

CC(C)(C)OC(=O)N1CCN(c2ncc(OCc3ccncc3F)cn2)CC1
logD (physchem; octanol/phosphate buffer): 3.6

CC(C)(C)OC(=O)N1CCN(c2ncc(OCc3ccc(S(C)(=O)=O)cc3)cn2)CC1
microsomal CLint [41]: 47 µL/min/mg | logD (physchem; octanol/phosphate buffer): 3.2

C[C@@H]1CN(c2noc(C3CC3)n2)CCN1c1ncc(OCc2ccncc2C#N)cn1
logD (physchem; octanol/phosphate buffer): 3.1
